Common to all, as to format: functional
Assay [1] has as its system Plasmodium berghei. In words: Antimalarial activity as parasitaemia after 3 days against Plasmodium berghei NK65 infected JCL-ICR mice (Mus musculus) at 100 mg/kg. A digest of the protocol:
(§1)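 Female mice aged 4–5 weeks, 5 per group, were infected ip on day 0 with 0.2 mL of 1:100 donor blood in saline (3.3×10^6 parasitized erythrocytes). 100 mg/kg was given twice, at 2 and 48 h post-infection, in 5% gum arabic/saline (solids) or corn oil (oils). Tail-blood thin smears on days 3, 7 and 14 were methanol-fixed and Giemsa-stained (2%, 2 h). % infected erythrocytes was counted microscopically.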

For assay [2], the system named is Mus musculus. In words: Survival rate in Plasmodium berghei NK65 infected JCL-ICR mice (Mus musculus) at 100 mg/kg body weight after 14 days. The note with it: 336 h. A digest of the protocol:
(§2)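 Female JCL-ICR mice (4–5 weeks), 5 per group, were infected i.p. on day 0 with 0.2 mL of a 1:100 saline dilution of donor-mouse blood (3.3×10^6 parasitized erythrocytes). Triazenes were dosed at 100 mg/kg in 5% gum arabic or corn oil, and chloroquine at 50 mg/kg, twice, at 2 and 48 h post-infection. Controls got 5% gum arabic. Mice were monitored daily, with survival rate at day 14.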

In assay [3] the test system is Plasmodium berghei. The assay can be described thus: Antimalarial activity as parasitaemia after 7 days against Plasmodium berghei NK65 infected JCL-ICR mice (Mus musculus) at 100 mg/kg. Summed up:
as §1

Assay [4] has as its system Plasmodium berghei. The assay can be described thus: Antimalarial activity as parasitaemia after 14 days against Plasmodium berghei NK65 infected JCL-ICR mice (Mus musculus) at 100 mg/kg. A digest of the protocol:
as §1

The test system of assay [5] is Mus musculus. In words: Survival rate in Plasmodium berghei NK65 infected JCL-ICR mice (Mus musculus) at 50 mg/kg body weight after 14 days. Conditions: 336 h. A digest of the protocol:
as §2

The test system of assay [6] is Plasmodium berghei. In words: Antimalarial activity as parasitaemia after 14 days against Plasmodium berghei NK65 infected JCL-ICR mice (Mus musculus) at 50 mg/kg. Summed up:
(§3)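 Chloroquine reference arm: 5 female mice aged 4–5 weeks per group, infected ip on day 0 with 0.2 mL of 1:100 diluted donor blood (3.3×10^6 parasitized erythrocytes). 50 mg/kg was given at 2 and 48 h post-infection. On days 7 and 14, tail-blood smears were methanol-fixed and stained with 2% Giemsa for 2 h, and % parasitized erythrocytes was scored by microscopy.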

Assay [7] relates to Plasmodium berghei. The assay can be described thus: Antimalarial activity as parasitaemia after 7 days against Plasmodium berghei NK65 infected JCL-ICR mice (Mus musculus) at 50 mg/kg. A digest of the protocol:
as §3

Each structure is given as a SMILES string.

On to `Cc1cccc(C)c1/N=N/N(C)C`, for which the values for the Activity in the assay on Plasmodium berghei [1] and in the assay with Plasmodium berghei [3] were 1.7% and 53.9%, respectively. Besides, in the assay with Mus musculus [2], the survival at 100 mg/kg turned out to be 0%.

For `CN(C)/N=N/c1ccc(C(F)(F)F)cc1`, the Activity turned out to be 4.8% in the assay on Plasmodium berghei [1], 67.9% with Plasmodium berghei [4] and 17.6% in the assay with Plasmodium berghei [3]. Moreover, in the assay with Mus musculus [2], the survival at 100 mg/kg was determined as 80%.

Turning to `Cc1cccc(C)c1/N=N/N1CCCC1`, the Activity with Plasmodium berghei [1] is on record as 5.6%; in the assay on Plasmodium berghei [4], 81.7%; in the assay with Plasmodium berghei [3] it was 54.6%. Further, the survival at 100 mg/kg with Mus musculus [2] was determined as 40%.

For the compound `Cc1cc(C)c(/N=N/N2CCCCC2)c(C)c1`, the Activity in the assay on Plasmodium berghei [1] was 4.2%; in the assay on Plasmodium berghei [3], 76.4%. In the assay on Mus musculus [2], this compound gave a survival at 100 mg/kg of 0%.

Take `FC(F)(F)c1ccc(/N=N/N2CCCC2)cc1`: the results for the Activity in the assay on Plasmodium berghei [1] and with Plasmodium berghei [3] were 2.9% and 66.3%, respectively. The survival at 100 mg/kg in the assay on Mus musculus [2] worked out at 0%.

As to `FC(F)(F)c1ccc(/N=N/N2CCCCC2)cc1`, the Activity with Plasmodium berghei [1] is 2.3%; in the assay with Plasmodium berghei [3], 44.6%. In the assay with Mus musculus [2], this compound had a survival at 100 mg/kg of 0%.

Consider `Cc1cccc(C)c1/N=N/N1CCCCC1`, for which the Activity in the assay with Plasmodium berghei [1] was 4.2%; in the assay on Plasmodium berghei [3], 76.4%. In the assay with Mus musculus [2], the survival at 100 mg/kg worked out at 0%.

As to `Cc1cc(C)c(/N=N/N(C)C)c(C)c1`, the Activity is listed as 4.4% with Plasmodium berghei [1], 73.3% in the assay on Plasmodium berghei [4] and 12.4% in the assay on Plasmodium berghei [3]. In the assay with Mus musculus [2], the survival at 100 mg/kg came out at 40%.

For `Cc1cc(C)c(/N=N/N2CCCC2)c(C)c1`, the Activity in the assay on Plasmodium berghei [1] turned out to be 4.1%; with Plasmodium berghei [4], 74.6%; with Plasmodium berghei [3] it was 38.5%. This compound also gave a survival at 100 mg/kg with Mus musculus [2] of 60%.

With `CN(C)/N=N/c1ccc(F)cc1`, the values for the Activity in the assay with Plasmodium berghei [1], in the assay on Plasmodium berghei [4] and in the assay with Plasmodium berghei [3] were 1.7%, 60.4% and 53.5%, respectively. Moreover, the survival at 100 mg/kg with Mus musculus [2] came to 20%.

Regarding `CN(C)/N=N/c1ccc(Cl)cc1`, the Activity is on record as 4.8% with Plasmodium berghei [1], 62.5% in the assay with Plasmodium berghei [4] and 27% in the assay with Plasmodium berghei [3]. Besides, in the assay on Mus musculus [2], the survival at 100 mg/kg came to 60%.

For the compound `CCN(CC)CCCC(C)Nc1ccnc2cc(Cl)ccc12` (configuration not stated) [CHLOROQUINE], the survival at 50 mg/kg in the assay with Mus musculus [5] worked out at 100%. Also, the Activity was 8.5% in the assay with Plasmodium berghei [6] and below 1% with Plasmodium berghei [7].

The values are drawn from ChEMBL document CHEMBL1143020, “Antimalarial activity of 1-aryl-3,3-dialkyltriazenes” (2007).
